Where “and” joins values, the source holds several entries; their conditions need not be identical. Equal entries are not always repeated.
Tested on: Fibroblast
Experiment: Multiplex assay against human fibroblast
Format: toxicity, cell-based
Settings: number of replicates 2
Method in brief: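 Live cells carried four stains from seeding: Hoechst33342, BioTracker Green Microtubule Cytoskeleton Dye, MitoTracker Red and Annexin V Alexa Fluor 680. They were imaged on a CQ1 microscope at 37°C and 5% CO2 after compound addition. Using CellPathfinder machine-learning gating, cells were split into Hoechst high-intensity objects or normal cells, normal cells into healthy, pyknosed or fragmented nuclei, and pyknosed cells into mitotic or apoptotic; tubulin, mitochondrial-mass and membrane-permeability phenotypes are per cents of healthy-nucleus cells.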

[1] = 12 h, 1 µM, compound concentration 1 uM
[2] = 12 h, 10 µM, compound concentration 10 uM
[3] = 24 h, 1 µM, compound concentration 1 uM
[4] = 24 h, 10 µM, compound concentration 10 uM
[5] = 48 h, 1 µM, compound concentration 1 uM
[6] = 48 h, 10 µM, compound concentration 10 uM
[7] = 12 h, 0 µM, compound concentration 0 uM
[8] = 24 h, 0 µM, compound concentration 0 uM
[9] = 48 h, 0 µM, compound concentration 0 uM

## COc1ccccc1-c1cc(Nc2cccc(CS(N)(=O)=O)c2)ncn1
[1]
  Population Apoptotic (%): 36% and 33%
  Population Fragmented Nuclei (%): 4% and 7%
  Population Healthy Nuclei (%): 78% and 68%
  Population Hoechst High Intensity Objects (%): 0%
  Population Membrane Permeable-Phenotype (%): 8% and 2%
  Population Mitochondria Different-Phenotype (%): 1% and 0%
  Population Mitotic Cells (%): 63% and 66%
  Population Normal (%): 100% and 99%
  Population Pyknosed Nuclei (%): 16% and 24%
  Population Tubulin-Different-Phenotype (%): 13% and 7%
  Total Cell Count: 202 and 230
[2]
  Population Apoptotic (%): 46% and 42%
  Population Fragmented Nuclei (%): 4% and 7%
  Population Healthy Nuclei (%): 77% and 71%
  Population Hoechst High Intensity Objects (%): 0%
  Population Membrane Permeable-Phenotype (%): 7% and 5%
  Population Mitochondria Different-Phenotype (%): 0% and 1%
  Population Mitotic Cells (%): 53% and 57%
  Population Normal (%): 100% and 99%
  Population Pyknosed Nuclei (%): 17% and 21%
  Population Tubulin-Different-Phenotype (%): 17% and 19%
  Total Cell Count: 181 and 214
[3]
  Population Apoptotic (%): 41% and 49%
  Population Fragmented Nuclei (%): 6% and 10%
  Population Healthy Nuclei (%): 75% and 64%
  Population Hoechst High Intensity Objects (%): 0%
  Population Membrane Permeable-Phenotype (%): 5% and 7%
  Population Mitochondria Different-Phenotype (%): 2% and 0%
  Population Mitotic Cells (%): 58% and 50%
  Population Normal (%): 100% and 99%
  Population Pyknosed Nuclei (%): 18% and 25%
  Population Tubulin-Different-Phenotype (%): 15% and 12%
  Total Cell Count: 194 and 245
[4]
  Population Apoptotic (%): 61% and 55%
  Population Fragmented Nuclei (%): 10% and 9%
  Population Healthy Nuclei (%): 76% and 68%
  Population Hoechst High Intensity Objects (%): 0%
  Population Membrane Permeable-Phenotype (%): 1%
  Population Mitochondria Different-Phenotype (%): 3% and 4%
  Population Mitotic Cells (%): 38% and 44%
  Population Normal (%): 100%
  Population Pyknosed Nuclei (%): 12% and 21%
  Population Tubulin-Different-Phenotype (%): 18% and 15%
  Total Cell Count: 202 and 214
[5]
  Population Apoptotic (%): 66% and 56%
  Population Fragmented Nuclei (%): 5% and 14%
  Population Healthy Nuclei (%): 78% and 67%
  Population Hoechst High Intensity Objects (%): 0%
  Population Membrane Permeable-Phenotype (%): 4% and 6%
  Population Mitochondria Different-Phenotype (%): 0%
  Population Mitotic Cells (%): 33% and 43%
  Population Normal (%): 99%
  Population Pyknosed Nuclei (%): 15% and 18%
  Population Tubulin-Different-Phenotype (%): 8% and 5%
  Total Cell Count: 192 and 250
[6]
  Population Apoptotic (%): 78% and 80%
  Population Fragmented Nuclei (%): 9%
  Population Healthy Nuclei (%): 83% and 74%
  Population Hoechst High Intensity Objects (%): 0%
  Population Membrane Permeable-Phenotype (%): 3% and 9%
  Population Mitochondria Different-Phenotype (%): 1%
  Population Mitotic Cells (%): 21% and 20%
  Population Normal (%): 100%
  Population Pyknosed Nuclei (%): 6% and 16%
  Population Tubulin-Different-Phenotype (%): 16% and 26%
  Total Cell Count: 203 and 209

## COc1cc(C(N)=O)ccc1Nc1ncc2c(n1)N(CCC(C)C)[C@H](C)C(=O)N2C
[7]
  Population Apoptotic (%): 87% and 56%
  Population Fragmented Nuclei (%): 48% and 61%
  Population Healthy Nuclei (%): 41% and 32%
  Population Hoechst High Intensity Objects (%): 0%
  Population Mitochondria Different-Phenotype (%): 0% and 3%
  Population Normal (%): 100%
  Population Pyknosed Nuclei (%): 9% and 5%
  Population Tubulin-Different-Phenotype (%): 79% and 61%
  Total Cell Count: 166 and 267
[1]
  Population Apoptotic (%): 56% and 34%
  Population Fragmented Nuclei (%): 17% and 20%
  Population Healthy Nuclei (%): 57% and 64%
  Population Hoechst High Intensity Objects (%): 0%
  Population Membrane Permeable-Phenotype (%): 7% and 15%
  Population Mitochondria Different-Phenotype (%): 0% and 2%
  Population Mitotic Cells (%): 43% and 65%
  Population Normal (%): 99% and 100%
  Population Pyknosed Nuclei (%): 25% and 15%
  Population Tubulin-Different-Phenotype (%): 22% and 28%
  Total Cell Count: 148 and 165
[8]
  Population Apoptotic (%): 80% and 69%
  Population Fragmented Nuclei (%): 54% and 72%
  Population Healthy Nuclei (%): 29% and 21%
  Population Hoechst High Intensity Objects (%): 0%
  Population Membrane Permeable-Phenotype (%): 17% and 9%
  Population Mitochondria Different-Phenotype (%): 4% and 7%
  Population Mitotic Cells (%): 19% and 30%
  Population Normal (%): 100%
  Population Tubulin-Different-Phenotype (%): 78% and 65%
  Total Cell Count: 162 and 237
[3]
  Population Apoptotic (%): 54% and 61%
  Population Fragmented Nuclei (%): 13% and 27%
  Population Healthy Nuclei (%): 65% and 56%
  Population Hoechst High Intensity Objects (%): 0%
  Population Membrane Permeable-Phenotype (%): 10% and 5%
  Population Mitochondria Different-Phenotype (%): 0%
  Population Mitotic Cells (%): 45% and 38%
  Population Normal (%): 100%
  Population Pyknosed Nuclei (%): 20% and 15%
  Population Tubulin-Different-Phenotype (%): 10% and 14%
  Total Cell Count: 152 and 166
[9]
  Population Apoptotic (%): 82% and 80%
  Population Fragmented Nuclei (%): 64% and 84%
  Population Healthy Nuclei (%): 21% and 9%
  Population Hoechst High Intensity Objects (%): 0%
  Population Membrane Permeable-Phenotype (%): 18% and 8%
  Population Mitochondria Different-Phenotype (%): 0% and 8%
  Population Mitotic Cells (%): 17% and 20%
  Population Normal (%): 100%
  Population Pyknosed Nuclei (%): 13% and 6%
  Population Tubulin-Different-Phenotype (%): 64% and 56%
  Total Cell Count: 171 and 241
[5]
  Population Apoptotic (%): 68% and 46%
  Population Fragmented Nuclei (%): 18% and 25%
  Population Healthy Nuclei (%): 66%
  Population Hoechst High Intensity Objects (%): 0%
  Population Membrane Permeable-Phenotype (%): 9% and 11%
  Population Mitochondria Different-Phenotype (%): 0%
  Population Mitotic Cells (%): 32% and 53%
  Population Normal (%): 100%
  Population Pyknosed Nuclei (%): 15% and 8%
  Population Tubulin-Different-Phenotype (%): 8% and 10%
  Total Cell Count: 161 and 162

## NC(=O)c1ccc(-c2nc(-c3ccc4c(c3)OCCO4)c(-c3ccccn3)[nH]2)cc1
[1]
  Population Apoptotic (%): 31% and 28%
  Population Fragmented Nuclei (%): 5%
  Population Healthy Nuclei (%): 81% and 72%
  Population Hoechst High Intensity Objects (%): 0%
  Population Membrane Permeable-Phenotype (%): 8% and 4%
  Population Mitochondria Different-Phenotype (%): 0% and 2%
  Population Mitotic Cells (%): 68% and 71%
  Population Normal (%): 100%
  Population Pyknosed Nuclei (%): 13% and 22%
  Population Tubulin-Different-Phenotype (%): 15% and 6%
  Total Cell Count: 265 and 208
[2]
  Population Apoptotic (%): 26% and 17%
  Population Fragmented Nuclei (%): 10% and 18%
  Population Healthy Nuclei (%): 57% and 67%
  Population Hoechst High Intensity Objects (%): 0%
  Population Membrane Permeable-Phenotype (%): 1% and 3%
  Population Mitochondria Different-Phenotype (%): 0% and 1%
  Population Mitotic Cells (%): 73% and 82%
  Population Normal (%): 100%
  Population Pyknosed Nuclei (%): 32% and 13%
  Total Cell Count: 187 and 209
[3]
  Population Apoptotic (%): 50% and 53%
  Population Fragmented Nuclei (%): 9% and 11%
  Population Healthy Nuclei (%): 83% and 67%
  Population Hoechst High Intensity Objects (%): 0%
  Population Membrane Permeable-Phenotype (%): 4% and 2%
  Population Mitochondria Different-Phenotype (%): 0%
  Population Mitotic Cells (%): 50% and 46%
  Population Normal (%): 100% and 99%
  Population Tubulin-Different-Phenotype (%): 12% and 5%
  Total Cell Count: 287 and 229
[4]
  Population Apoptotic (%): 37% and 14%
  Population Fragmented Nuclei (%): 12% and 24%
  Population Healthy Nuclei (%): 70% and 69%
  Population Hoechst High Intensity Objects (%): 0%
  Population Membrane Permeable-Phenotype (%): 2%
  Population Mitochondria Different-Phenotype (%): 1%
  Population Mitotic Cells (%): 62% and 85%
  Population Normal (%): 99% and 100%
  Population Pyknosed Nuclei (%): 16% and 6%
  Population Tubulin-Different-Phenotype (%): 10% and 5%
  Total Cell Count: 209 and 225
[5]
  Population Apoptotic (%): 56% and 77%
  Population Fragmented Nuclei (%): 12% and 14%
  Population Healthy Nuclei (%): 82% and 73%
  Population Hoechst High Intensity Objects (%): 0%
  Population Membrane Permeable-Phenotype (%): 4%
  Population Mitochondria Different-Phenotype (%): 0%
  Population Mitotic Cells (%): 43% and 22%
  Population Normal (%): 100% and 99%
  Population Pyknosed Nuclei (%): 5% and 12%
  Population Tubulin-Different-Phenotype (%): 5% and 4%
  Total Cell Count: 309 and 221
[6]
  Population Apoptotic (%): 33% and 40%
  Population Fragmented Nuclei (%): 16% and 24%
  Population Healthy Nuclei (%): 76% and 73%
  Population Hoechst High Intensity Objects (%): 0%
  Population Membrane Permeable-Phenotype (%): 0% and 2%
  Population Mitochondria Different-Phenotype (%): 0% and 1%
  Population Mitotic Cells (%): 66% and 60%
  Population Normal (%): 100%
  Population Pyknosed Nuclei (%): 6% and 2%
  Population Tubulin-Different-Phenotype (%): 11% and 7%
  Total Cell Count: 216 and 234
